Consider four compounds from ChEMBL document CHEMBL4177600, “Identification of novel PI3K inhibitors through a scaffold hopping strategy” (Bioorg Med Chem Lett, 2017).

Data set [1] deals with PI3-kinase p110-delta/p85-alpha (Homo sapiens, UniProt O00329). As to the kind of experiment: Inhibition of recombinant human full-length N-terminal His6-tagged p110delta/human full-length p85alpha expressed in baculovirus infected Sf21 insect cells using PIP2 as substrate by HTRF assay. Conditions: read-out: Ki(app).
Chain of PI3-kinase p110-delta/p85-alpha (P27986 whole entry): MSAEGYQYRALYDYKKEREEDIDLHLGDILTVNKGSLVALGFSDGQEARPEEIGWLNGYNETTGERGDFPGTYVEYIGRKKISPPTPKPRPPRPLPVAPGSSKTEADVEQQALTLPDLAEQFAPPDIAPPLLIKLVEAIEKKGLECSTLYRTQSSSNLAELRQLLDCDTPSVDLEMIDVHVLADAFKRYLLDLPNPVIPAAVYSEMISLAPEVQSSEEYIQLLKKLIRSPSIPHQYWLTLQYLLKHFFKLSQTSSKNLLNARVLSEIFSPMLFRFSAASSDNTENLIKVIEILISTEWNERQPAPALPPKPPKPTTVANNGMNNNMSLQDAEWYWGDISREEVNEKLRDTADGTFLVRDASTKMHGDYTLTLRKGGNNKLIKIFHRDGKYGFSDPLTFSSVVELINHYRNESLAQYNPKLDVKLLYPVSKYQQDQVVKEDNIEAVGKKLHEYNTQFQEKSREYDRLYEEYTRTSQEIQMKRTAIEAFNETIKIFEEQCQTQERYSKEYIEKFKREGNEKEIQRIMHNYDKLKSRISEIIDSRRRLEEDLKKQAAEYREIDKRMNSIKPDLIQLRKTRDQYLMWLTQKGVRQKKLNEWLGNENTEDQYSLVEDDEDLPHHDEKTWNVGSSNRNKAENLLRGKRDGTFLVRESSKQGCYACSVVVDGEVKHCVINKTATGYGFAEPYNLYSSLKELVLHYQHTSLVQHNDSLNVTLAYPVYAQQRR
Chain of PI3-kinase p110-delta/p85-alpha (O00329 whole entry): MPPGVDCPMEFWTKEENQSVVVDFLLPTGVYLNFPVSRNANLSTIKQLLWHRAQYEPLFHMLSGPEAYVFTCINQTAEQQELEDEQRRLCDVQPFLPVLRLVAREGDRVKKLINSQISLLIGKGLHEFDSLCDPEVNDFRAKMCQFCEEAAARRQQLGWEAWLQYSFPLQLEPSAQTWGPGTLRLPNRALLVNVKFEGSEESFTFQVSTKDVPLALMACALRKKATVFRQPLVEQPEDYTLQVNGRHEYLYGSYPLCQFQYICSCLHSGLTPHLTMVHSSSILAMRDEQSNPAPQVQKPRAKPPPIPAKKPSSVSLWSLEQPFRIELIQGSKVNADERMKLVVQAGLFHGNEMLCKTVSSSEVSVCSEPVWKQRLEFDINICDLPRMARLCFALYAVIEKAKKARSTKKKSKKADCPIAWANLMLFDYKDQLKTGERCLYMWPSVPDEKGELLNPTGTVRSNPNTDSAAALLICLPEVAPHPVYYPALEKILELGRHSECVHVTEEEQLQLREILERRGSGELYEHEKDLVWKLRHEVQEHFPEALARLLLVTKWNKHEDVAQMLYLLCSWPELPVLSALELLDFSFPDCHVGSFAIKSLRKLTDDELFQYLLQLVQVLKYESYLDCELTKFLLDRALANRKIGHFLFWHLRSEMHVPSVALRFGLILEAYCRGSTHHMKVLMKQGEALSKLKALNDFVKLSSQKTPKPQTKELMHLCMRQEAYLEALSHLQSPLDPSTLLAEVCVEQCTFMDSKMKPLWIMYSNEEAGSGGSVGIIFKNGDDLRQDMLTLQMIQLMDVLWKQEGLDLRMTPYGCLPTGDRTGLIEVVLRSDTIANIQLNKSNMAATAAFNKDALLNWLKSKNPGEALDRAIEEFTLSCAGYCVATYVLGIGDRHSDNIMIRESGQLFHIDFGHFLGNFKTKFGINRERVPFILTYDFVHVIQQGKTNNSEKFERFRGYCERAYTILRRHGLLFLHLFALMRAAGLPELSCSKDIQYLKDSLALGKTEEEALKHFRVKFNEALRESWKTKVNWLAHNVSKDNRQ
For data set [2], the target named is Voltage-gated inwardly rectifying potassium channel KCNH2 (Homo sapiens, UniProt Q12809). As to the kind of experiment: Inhibition of human ERG by Tracer Red dye based fluorescence polarization assay. An outline of the steps:
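hERG binding measured with Predictor hERG kit per kit instructions, read by fluorescence polarization.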
(In general: In fluorescence polarisation assays a small probe gives low polarisation when free and higher when bound to something large.)

Data set [3] deals with PI3-kinase p110-alpha/p85-alpha (Homo sapiens, UniProt P42336). As to the kind of experiment: Inhibition of full-length human P110alpha (1 to 1068 residues)/N-terminal GST-fused p85alpha (1 to 724 residues) expressed in baculovirus expression system by ADP Hunter assay. Conditions: read-out: Ki(app).
Chain of PI3-kinase p110-alpha/p85-alpha (P27986 whole entry, the tested form may be a part): as the sequence (P27986 whole entry) above
Chain of PI3-kinase p110-alpha/p85-alpha (P42336 whole entry, the tested form may be a part): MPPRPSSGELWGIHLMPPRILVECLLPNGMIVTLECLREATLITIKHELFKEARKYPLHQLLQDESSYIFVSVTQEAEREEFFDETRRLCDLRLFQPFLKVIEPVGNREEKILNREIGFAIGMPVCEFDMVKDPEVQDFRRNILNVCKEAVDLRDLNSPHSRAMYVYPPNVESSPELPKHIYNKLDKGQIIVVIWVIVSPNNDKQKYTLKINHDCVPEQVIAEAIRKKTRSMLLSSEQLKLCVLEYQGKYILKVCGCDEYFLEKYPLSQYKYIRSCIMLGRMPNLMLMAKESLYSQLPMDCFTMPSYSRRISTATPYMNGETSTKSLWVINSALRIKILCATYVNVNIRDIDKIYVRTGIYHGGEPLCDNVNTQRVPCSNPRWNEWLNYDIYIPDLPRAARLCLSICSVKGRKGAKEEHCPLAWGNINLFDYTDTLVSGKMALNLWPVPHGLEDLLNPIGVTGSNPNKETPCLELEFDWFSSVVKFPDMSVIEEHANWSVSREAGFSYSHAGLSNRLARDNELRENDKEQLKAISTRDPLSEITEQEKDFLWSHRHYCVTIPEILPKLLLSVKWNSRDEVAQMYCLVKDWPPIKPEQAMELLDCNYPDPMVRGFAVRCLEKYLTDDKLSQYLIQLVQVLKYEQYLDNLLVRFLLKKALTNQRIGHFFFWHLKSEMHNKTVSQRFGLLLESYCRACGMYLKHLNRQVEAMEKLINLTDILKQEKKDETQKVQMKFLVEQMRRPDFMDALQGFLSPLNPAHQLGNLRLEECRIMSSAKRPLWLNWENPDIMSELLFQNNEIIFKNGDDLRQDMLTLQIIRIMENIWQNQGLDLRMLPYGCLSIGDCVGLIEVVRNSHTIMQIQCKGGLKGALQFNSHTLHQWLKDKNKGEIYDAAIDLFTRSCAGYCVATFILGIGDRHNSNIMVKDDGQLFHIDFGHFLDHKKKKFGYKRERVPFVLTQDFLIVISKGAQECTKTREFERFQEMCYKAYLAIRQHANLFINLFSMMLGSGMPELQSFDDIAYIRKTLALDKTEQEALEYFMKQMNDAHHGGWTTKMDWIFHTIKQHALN
Data set [4] concerns the target T1, Inhibitor of nuclear factor kappa-B kinase subunit beta (Homo sapiens) (UniProt O14920).
T1 sequence (whole entry): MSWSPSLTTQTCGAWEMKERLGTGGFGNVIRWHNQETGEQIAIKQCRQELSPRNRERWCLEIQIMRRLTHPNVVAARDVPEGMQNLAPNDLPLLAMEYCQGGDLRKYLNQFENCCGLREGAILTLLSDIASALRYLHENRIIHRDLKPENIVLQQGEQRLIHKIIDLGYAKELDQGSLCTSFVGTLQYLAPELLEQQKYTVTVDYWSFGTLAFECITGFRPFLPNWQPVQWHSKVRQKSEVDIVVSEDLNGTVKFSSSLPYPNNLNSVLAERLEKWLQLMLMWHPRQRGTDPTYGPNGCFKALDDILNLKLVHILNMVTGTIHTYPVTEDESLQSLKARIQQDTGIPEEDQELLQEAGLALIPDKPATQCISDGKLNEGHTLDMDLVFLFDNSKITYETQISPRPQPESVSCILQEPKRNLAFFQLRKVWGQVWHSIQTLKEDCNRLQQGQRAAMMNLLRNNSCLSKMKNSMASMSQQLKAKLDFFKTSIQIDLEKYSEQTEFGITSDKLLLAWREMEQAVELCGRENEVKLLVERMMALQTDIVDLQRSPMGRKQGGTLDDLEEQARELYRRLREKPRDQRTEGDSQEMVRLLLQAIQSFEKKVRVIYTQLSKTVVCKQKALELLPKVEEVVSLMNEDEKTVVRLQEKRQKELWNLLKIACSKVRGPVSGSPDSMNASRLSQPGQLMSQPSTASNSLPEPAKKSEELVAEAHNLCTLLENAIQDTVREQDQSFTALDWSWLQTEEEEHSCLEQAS
Briefly: Inhibition of recombinant human N-terminal GST/His6-tagged IKKbeta (M1 to S756 residues) expressed in baculovirus infected Sf9 cells at 1 uM using IKBa derived peptide as substrate by filter binding method relative to control. Summed up:
(§1)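 Kinase panel of 24 enzymes, each tested at 1 µM; percent inhibition reported as the average of two independent data points.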

Data set [5] deals with T2, Serine/threonine-protein kinase Chk1 (Homo sapiens) (UniProt O14757).
T2 sequence (whole entry): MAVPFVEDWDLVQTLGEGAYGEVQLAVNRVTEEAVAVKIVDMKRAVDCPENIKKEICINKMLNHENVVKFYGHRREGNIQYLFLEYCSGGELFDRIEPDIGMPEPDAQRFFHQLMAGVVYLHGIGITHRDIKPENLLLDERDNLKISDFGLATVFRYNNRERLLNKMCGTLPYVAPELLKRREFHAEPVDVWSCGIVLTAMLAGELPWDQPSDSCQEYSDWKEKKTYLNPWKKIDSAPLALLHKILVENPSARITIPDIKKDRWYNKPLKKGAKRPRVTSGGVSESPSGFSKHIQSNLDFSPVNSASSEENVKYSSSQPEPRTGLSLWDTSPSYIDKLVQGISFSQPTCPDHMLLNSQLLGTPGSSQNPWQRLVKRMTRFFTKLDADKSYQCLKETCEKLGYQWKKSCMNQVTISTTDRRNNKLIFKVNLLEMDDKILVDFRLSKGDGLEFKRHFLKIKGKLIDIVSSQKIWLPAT
Briefly: Inhibition of recombinant human N-terminal GST/HIS6-tagged CHK1 (M1 to T476 residues) expressed in baculovirus infected Sf9 insect cells at 1 uM using S6 peptide as substrate by fliter binding assay relative to control. An outline of the steps:
as §1

A further data set concerns the target CYP3A4 (Homo sapiens, UniProt P08684). As to the kind of experiment: Inhibition of CYP3A4 (unknown origin) at 10 uM relative to control. In kind it is ADME. An outline of the steps:
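CYP1A2, 2C9, 2C19, 2D6 and 3A4 inhibition measured at 10 µM test compound in duplicate; percent inhibition reported.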

Data set [6] concerns the target T3, Serine/threonine-protein kinase Sgk1 (Homo sapiens) (UniProt O00141).
T3 sequence (whole entry): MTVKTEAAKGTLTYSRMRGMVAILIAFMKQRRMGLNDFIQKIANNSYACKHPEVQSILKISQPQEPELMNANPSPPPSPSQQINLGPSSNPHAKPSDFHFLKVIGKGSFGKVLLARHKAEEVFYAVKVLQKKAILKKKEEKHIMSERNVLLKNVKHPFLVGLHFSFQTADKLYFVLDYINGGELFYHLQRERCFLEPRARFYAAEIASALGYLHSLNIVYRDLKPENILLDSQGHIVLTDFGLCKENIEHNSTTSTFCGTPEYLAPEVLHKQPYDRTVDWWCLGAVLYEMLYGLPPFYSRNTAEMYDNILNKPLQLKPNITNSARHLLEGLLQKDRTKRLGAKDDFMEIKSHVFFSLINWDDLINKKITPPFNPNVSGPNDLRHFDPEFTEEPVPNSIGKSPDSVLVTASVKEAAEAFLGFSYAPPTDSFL
As to the kind of experiment: Inhibition of recombinant human N-terminal GST-tagged SGK1 (M1 to L431 residues) expressed in baculovirus infected Sf9 cells at 1 uM using GSK3-derived peptide as substrate by filter binding method relative to control. An outline of the steps:
as §1

For data set [7], the target named is Serine/threonine-protein kinase Chk2 (Homo sapiens) (UniProt O96017). As to the kind of experiment: Inhibition of CHK2 (unknown origin) at 1 uM relative to control. An outline of the steps: as §1
Chain of Serine/threonine-protein kinase Chk2 (Homo sapiens) (O96017 whole entry, the tested form may be a part): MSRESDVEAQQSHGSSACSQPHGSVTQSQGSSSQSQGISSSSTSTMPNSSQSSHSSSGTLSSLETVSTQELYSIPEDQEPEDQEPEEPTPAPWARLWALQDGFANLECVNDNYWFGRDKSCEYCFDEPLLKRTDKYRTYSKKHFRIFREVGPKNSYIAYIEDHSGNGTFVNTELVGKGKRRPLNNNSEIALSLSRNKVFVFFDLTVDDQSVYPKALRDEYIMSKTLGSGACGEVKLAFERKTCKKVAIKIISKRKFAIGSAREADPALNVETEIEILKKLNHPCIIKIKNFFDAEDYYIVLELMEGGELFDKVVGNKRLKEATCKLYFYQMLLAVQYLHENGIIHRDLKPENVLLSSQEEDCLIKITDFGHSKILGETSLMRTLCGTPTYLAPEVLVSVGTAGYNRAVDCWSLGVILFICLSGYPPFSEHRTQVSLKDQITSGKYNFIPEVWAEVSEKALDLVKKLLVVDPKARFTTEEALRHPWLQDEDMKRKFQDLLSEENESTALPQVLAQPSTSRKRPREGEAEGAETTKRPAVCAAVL
Data set [8] concerns the target Vascular endothelial growth factor receptor 2 (Homo sapiens) (UniProt P35968). Briefly: Inhibition of recombinant human N-terminal GST-tagged VEGFR2 (D807 to V1356 residues) expressed in Sf9 insect cells at 1 uM using Poly(Glu:Tyr)4:1 as substrate by filter binding method relative to control. An outline of the steps: as §1
Data set [9] deals with Platelet-derived growth factor receptor alpha (Homo sapiens) (UniProt P16234). As to the kind of experiment: Inhibition of recombinant human N-terminal GST/His6-tagged PDGFRalpha (Q551 to L1089 residues) expressed in Sf9 insect cells at 1 uM using TRK-C-derived peptide as substrate by filter binding method relative to control. Summed up:
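Single-point screen at 1 µM in a 24-kinase panel run externally; each value is the average of two independent data points. The detailed assay conditions are given only on the provider's site.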

In the next data set the target is PI3K p110 beta/p85 alpha (Homo sapiens, UniProt P42338). As to the kind of experiment: Inhibition of p110beta/85alpha (unknown origin) using PIP2 as substrate by HTRF assay. In kind it is protein-complex assay. The note with it: read-out: Ki(app). For orientation: Time-resolved FRET reads energy transfer from a long-lived donor to a nearby acceptor.
Chain of PI3K p110 beta/p85 alpha (P27986 whole entry): as the sequence (P27986 whole entry) above
Chain of PI3K p110 beta/p85 alpha (P42338 whole entry): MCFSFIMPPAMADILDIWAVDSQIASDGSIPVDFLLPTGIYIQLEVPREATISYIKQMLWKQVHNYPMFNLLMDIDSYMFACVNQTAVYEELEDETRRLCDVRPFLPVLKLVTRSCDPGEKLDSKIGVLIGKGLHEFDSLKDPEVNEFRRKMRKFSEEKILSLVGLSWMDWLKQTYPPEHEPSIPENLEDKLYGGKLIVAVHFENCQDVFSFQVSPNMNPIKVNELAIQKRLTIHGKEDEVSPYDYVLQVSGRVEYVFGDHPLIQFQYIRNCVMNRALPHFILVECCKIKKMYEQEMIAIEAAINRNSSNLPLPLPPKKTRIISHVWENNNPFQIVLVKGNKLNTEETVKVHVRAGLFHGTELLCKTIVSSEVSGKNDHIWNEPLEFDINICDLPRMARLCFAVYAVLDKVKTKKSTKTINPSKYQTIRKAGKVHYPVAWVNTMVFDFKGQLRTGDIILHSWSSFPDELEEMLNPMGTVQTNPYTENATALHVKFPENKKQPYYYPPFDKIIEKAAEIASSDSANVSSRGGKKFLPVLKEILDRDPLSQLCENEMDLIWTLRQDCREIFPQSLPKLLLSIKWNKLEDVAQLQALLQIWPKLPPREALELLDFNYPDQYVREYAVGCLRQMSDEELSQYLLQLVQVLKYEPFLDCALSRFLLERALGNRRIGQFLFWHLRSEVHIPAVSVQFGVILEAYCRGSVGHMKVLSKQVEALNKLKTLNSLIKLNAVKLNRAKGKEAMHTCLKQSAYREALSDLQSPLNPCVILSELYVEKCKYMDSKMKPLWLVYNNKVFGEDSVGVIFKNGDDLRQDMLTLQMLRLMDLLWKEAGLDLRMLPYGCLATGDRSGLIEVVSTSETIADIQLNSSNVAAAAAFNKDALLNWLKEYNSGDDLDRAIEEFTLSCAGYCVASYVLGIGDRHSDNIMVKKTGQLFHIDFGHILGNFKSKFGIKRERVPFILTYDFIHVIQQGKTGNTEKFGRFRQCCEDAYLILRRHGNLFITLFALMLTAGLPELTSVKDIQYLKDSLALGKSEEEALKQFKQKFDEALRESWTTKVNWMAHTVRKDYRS

Chain of CYP3A4 (P08684 whole entry): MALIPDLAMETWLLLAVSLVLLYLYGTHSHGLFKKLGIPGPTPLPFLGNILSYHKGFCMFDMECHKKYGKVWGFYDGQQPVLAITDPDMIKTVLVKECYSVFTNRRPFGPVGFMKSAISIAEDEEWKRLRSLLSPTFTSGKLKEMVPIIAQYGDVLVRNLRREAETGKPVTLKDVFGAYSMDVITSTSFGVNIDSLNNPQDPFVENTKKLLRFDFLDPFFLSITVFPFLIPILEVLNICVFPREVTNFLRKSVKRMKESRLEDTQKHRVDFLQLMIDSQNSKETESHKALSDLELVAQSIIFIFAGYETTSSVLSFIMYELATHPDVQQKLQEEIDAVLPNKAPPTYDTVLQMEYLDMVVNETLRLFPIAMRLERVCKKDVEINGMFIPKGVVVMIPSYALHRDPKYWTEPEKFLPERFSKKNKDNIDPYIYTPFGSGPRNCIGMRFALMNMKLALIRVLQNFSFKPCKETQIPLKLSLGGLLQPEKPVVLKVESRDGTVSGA

Turning to `CS(=O)(=O)N1CCN(Cc2nc3c(N4CCOCC4)nc(-c4cnc(N)nc4)cn3n2)CC1`, the Ki in [1] was 6.3 nM; in data set [3] it was 1 nM. Also, in data set [2], the IC50 (in general, the concentration that inhibits the measured activity by half) is over 30000 nM. Also, the inhibition in data set [4], in data set [5], in [6], in data set [7], in data set [8] and in data set [9] was under 25% throughout. In addition, at CYP3A4, the inhibition (as a rule, the relative decrease from the control value, in per cent) at 10 µM is under 25%.
`CS(=O)(=O)N1CCN(Cc2nc3c(N4CCOCC4)nc(-c4cnc(N)nc4)c(Cl)n3n2)CC1`: the Ki in data set [1] is 3.4 nM; in [3] it was 5.5 nM; at PI3K p110 beta/p85 alpha, 285 nM. The same compound registered a half-inhibitory concentration (IC50) in [2] of over 30000 nM. For the same compound, the inhibition in [4], in data set [5], in data set [6], in data set [7], in data set [8] and in data set [9] was under 25% throughout. Further, the inhibition at 10 µM at CYP3A4 is under 25%.
Take `CS(=O)(=O)N1CCN(Cc2cn3nc(-c4cnc(N)nc4)nc(N4CCOCC4)c3n2)CC1`: the figures for the Ki (in data set [1]; in data set [3]; at PI3K p110 beta/p85 alpha) were 17.9 nM, 1.52 nM and 388 nM, respectively. This compound also had an IC50 in data set [2] of over 30000 nM. The inhibition in data set [4], in data set [5], in [6], in [7], in data set [8] and in [9] was under 25% in each case. Also, on CYP3A4, the inhibition at 10 µM was under 25%.
In the case of `CS(=O)(=O)N1CCN(Cc2cc3c(N4CCOCC4)nc(-c4cnc(N)nc4)cn3n2)CC1`, the Ki came to 7.1 nM in data set [1], 0.99 nM in data set [3] and 49.2 nM on PI3K p110 beta/p85 alpha. For the same compound, in data set [2], the IC50 is over 30000 nM. The inhibition in [4], in data set [5], in data set [6], in [7], in [8] and in [9] was under 25% throughout. The compound further registered an inhibition at 10 µM at CYP3A4 of under 25%.
